Assay results as given in ChEMBL document CHEMBL1153747, “Synthesis and inhibitory activity against human monoamine oxidase of N1-thiocarbamoyl-3,5-di(hetero)aryl-4,5-dihydro-(1H)-pyrazole derivatives” (Eur J Med Chem, 2010).

Columns and labels:
[1] = target: T1, Amine oxidase [flavin-containing] A (Homo sapiens, UniProt P21397); experiment: Inhibition of human recombinant MAOA
T1 sequence (P21397 whole entry): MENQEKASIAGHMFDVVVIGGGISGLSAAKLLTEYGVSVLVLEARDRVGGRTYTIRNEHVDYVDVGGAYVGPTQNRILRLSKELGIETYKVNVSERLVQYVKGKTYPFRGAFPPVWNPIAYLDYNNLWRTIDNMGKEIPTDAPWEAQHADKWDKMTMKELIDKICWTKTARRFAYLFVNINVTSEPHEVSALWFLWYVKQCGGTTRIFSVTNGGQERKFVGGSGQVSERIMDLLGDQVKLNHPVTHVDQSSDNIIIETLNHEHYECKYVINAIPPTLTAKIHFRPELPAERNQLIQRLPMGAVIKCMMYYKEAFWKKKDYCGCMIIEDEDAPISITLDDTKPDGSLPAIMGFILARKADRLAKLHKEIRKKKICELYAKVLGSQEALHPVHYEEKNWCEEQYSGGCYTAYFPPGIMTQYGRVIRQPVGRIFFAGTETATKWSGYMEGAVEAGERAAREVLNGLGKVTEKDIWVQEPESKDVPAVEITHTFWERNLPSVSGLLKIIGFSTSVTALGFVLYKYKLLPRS

[2] = target: T2, Amine oxidase [flavin-containing] B (Homo sapiens, UniProt P27338)
T2 sequence (P27338 whole entry): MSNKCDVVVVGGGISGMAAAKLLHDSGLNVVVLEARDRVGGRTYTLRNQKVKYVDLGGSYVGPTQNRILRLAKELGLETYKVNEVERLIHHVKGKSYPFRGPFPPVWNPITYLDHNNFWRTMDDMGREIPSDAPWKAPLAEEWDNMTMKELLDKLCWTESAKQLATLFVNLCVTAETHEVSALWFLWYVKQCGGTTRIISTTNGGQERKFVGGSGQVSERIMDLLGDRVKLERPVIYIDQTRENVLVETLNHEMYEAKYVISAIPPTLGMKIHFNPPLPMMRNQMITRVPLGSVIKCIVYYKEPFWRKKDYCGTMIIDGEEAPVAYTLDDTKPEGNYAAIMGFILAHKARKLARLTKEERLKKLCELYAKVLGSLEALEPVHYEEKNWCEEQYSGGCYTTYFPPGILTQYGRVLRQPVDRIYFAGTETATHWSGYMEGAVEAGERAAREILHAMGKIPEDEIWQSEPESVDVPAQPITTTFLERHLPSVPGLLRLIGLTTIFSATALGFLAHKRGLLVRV

Homo sapiens = species on record: Homo sapiens; experiment: Selectivity, ratio of IC50 for human recombinant MAOA to human recombinant MAOB
[3] = target: T2, Amine oxidase [flavin-containing] B; experiment: Inhibition of human recombinant MAOB at 1 mM; details: 1000 µM
Summary of the method: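 Recombinant hMAO-A or hMAO-B in microsomes from baculovirus-infected BTI-TN-5B1-4 insect cells, amounts set to oxidize 165 pmol p-tyramine/min in controls. Preincubated with test drug in 0.05 M sodium phosphate pH 7.4, 15 min, 37 °C. Reaction started with Amplex Red, 1 U/mL HRP and 1 mM p-tyramine (final). […] Selectivity = IC50(MAO-A)/IC50(MAO-B).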

| IC50 [1] [µM] | IC50 [2] [µM] | Ratio IC50 (Homo sapiens) | inhibition (INH) [3] | Compound |
| --- | --- | --- | --- | --- |
| 54.7 | 32.5 | 1.7 |  | NC(=S)N1N=C(c2ccccc2)CC1c1ccco1 (centres undefined) |
| 65.8 | 54.5 | 1.2 |  | Cc1ccc(C2CC(c3ccco3)=NN2C(N)=S)cc1 (centres undefined) |
| 70 | 33.3 | 2.1 |  | NC(=S)N1N=C(c2cccs2)CC1c1ccc[nH]1 (centres undefined) |
|  |  |  | Not Active | O=C(NCCN1CCOCC1)c1ccc(Cl)cc1 [MOCLOBEMIDE] |
|  | 69.4 | > 1.4 |  | NC(=S)N1N=C(c2ccc[nH]2)CC1c1ccco1 (centres undefined) |

| Compound | IC50 [1] [µM] | IC50 [2] [µM] | Ratio IC50 (Homo sapiens) | inhibition (INH) [3] |
| --- | --- | --- | --- | --- |
| NC(=S)N1N=C(c2ccccc2)CC1c1ccccc1 (centres undefined) |  | 48.3 | > 2.1 |  |
